Measured values taken from ChEMBL document CHEMBL4011598, “Sulfonamides as Selective NaV1.7 Inhibitors: Optimizing Potency and Pharmacokinetics While Mitigating Metabolic Liabilities” (J Med Chem, 2017).
pIC50: −log10 of the molar value. ≈ marks a conversion by molar mass, not a printed value.

Assays:
Rattus norvegicus = assay: Unbound clearance in rat at 0.5 mg/kg, iv; assay type: ADME, organism-based; conditions: in vivo
How it was run: (§1)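 Male rats given a single 0.5 mg/kg iv dose in DMSO. Unbound clearance (CLu) is total clearance divided by fu, the unbound fraction in plasma.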

[1] = molecular target: Sodium channel protein type 5 subunit alpha (Homo sapiens, UniProt Q14524); assay: Inhibition of human Nav1.5 expressed in HEK293 cells assessed as reduction in peak inward current by ionworks quattro electrophysiology assay; assay type: cell-based
Canis familiaris = assay: Unbound clearance in dog at 0.25 mg/kg, iv; assay type: ADME, organism-based, Canis lupus familiaris; conditions: in vivo
How it was run: (§2)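 Male dogs received a single 0.25 mg/kg iv dose in DMSO. Unbound clearance (CLu) is total clearance divided by fu, the unbound fraction in plasma.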

[2] = Total clearance in dog at 0.25 mg/kg, iv; assay type: ADME, organism-based, Canis lupus familiaris; conditions: in vivo; how it was run: as §2
Cytochrome P450 3A4 [3] = molecular target: T1, Cytochrome P450 3A4 (Homo sapiens, UniProt P08684); assay: Inhibition of CYP3A4 (unknown origin); assay type: ADME
Cytochrome P450 3A4 [4] = molecular target: T1, Cytochrome P450 3A4; assay: Induction of CYP3A4 in human hepatocytes at 10 uM relative to rifampicin
PXR (NR1I2) = molecular target: T2, PXR (NR1I2) (Homo sapiens, UniProt O75469); assay: Activation of human PXR at 10 uM in presence of rifampicin; assay type: ADME; conditions: read-out: Activity
T2 sequence (O75469 whole entry): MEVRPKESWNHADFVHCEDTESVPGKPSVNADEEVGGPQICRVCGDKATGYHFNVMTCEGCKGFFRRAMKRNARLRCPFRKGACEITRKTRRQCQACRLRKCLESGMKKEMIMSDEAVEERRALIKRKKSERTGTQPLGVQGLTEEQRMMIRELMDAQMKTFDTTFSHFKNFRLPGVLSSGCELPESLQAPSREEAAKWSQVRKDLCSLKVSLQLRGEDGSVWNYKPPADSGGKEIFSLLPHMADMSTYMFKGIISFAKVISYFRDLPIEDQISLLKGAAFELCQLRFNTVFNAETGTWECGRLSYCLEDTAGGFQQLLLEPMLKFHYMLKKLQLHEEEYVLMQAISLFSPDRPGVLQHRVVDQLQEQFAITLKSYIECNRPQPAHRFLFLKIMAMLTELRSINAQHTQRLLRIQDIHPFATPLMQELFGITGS

[5] = molecular target: Sodium channel protein type 9 subunit alpha (Homo sapiens, UniProt Q15858); assay: Inhibition of human Nav1.7 expressed in HEK293 cells incubated for 3 to 5 mins at -125 mV holding potential by electrophysiology assay; assay type: cell-based
[6] = Intrinsic clearance in human liver microsomes at 1 uM after 1 to 40 mins in presence of NADPH by LC-MS/MS analysis; assay type: ADME, microsome; conditions: read-out: CLH
[7] = Intrinsic clearance in rat liver microsomes at 1 uM after 1 to 40 mins in presence of NADPH by LC-MS/MS analysis; assay type: ADME, microsome; conditions: read-out: CLH
[8] = Total clearance in rat at 0.5 mg/kg, iv; assay type: ADME, organism-based; conditions: in vivo; how it was run: as §1
[9] = Aqueous solubility of the compound in PBS after 48 hrs by shake flask method; assay type: physicochemical
[10] = Intrinsic clearance in dog liver microsomes; assay type: ADME, Canis lupus familiaris, microsome; conditions: read-out: CLH

Sequence of Sodium channel protein type 5 subunit alpha (Q14524 whole entry): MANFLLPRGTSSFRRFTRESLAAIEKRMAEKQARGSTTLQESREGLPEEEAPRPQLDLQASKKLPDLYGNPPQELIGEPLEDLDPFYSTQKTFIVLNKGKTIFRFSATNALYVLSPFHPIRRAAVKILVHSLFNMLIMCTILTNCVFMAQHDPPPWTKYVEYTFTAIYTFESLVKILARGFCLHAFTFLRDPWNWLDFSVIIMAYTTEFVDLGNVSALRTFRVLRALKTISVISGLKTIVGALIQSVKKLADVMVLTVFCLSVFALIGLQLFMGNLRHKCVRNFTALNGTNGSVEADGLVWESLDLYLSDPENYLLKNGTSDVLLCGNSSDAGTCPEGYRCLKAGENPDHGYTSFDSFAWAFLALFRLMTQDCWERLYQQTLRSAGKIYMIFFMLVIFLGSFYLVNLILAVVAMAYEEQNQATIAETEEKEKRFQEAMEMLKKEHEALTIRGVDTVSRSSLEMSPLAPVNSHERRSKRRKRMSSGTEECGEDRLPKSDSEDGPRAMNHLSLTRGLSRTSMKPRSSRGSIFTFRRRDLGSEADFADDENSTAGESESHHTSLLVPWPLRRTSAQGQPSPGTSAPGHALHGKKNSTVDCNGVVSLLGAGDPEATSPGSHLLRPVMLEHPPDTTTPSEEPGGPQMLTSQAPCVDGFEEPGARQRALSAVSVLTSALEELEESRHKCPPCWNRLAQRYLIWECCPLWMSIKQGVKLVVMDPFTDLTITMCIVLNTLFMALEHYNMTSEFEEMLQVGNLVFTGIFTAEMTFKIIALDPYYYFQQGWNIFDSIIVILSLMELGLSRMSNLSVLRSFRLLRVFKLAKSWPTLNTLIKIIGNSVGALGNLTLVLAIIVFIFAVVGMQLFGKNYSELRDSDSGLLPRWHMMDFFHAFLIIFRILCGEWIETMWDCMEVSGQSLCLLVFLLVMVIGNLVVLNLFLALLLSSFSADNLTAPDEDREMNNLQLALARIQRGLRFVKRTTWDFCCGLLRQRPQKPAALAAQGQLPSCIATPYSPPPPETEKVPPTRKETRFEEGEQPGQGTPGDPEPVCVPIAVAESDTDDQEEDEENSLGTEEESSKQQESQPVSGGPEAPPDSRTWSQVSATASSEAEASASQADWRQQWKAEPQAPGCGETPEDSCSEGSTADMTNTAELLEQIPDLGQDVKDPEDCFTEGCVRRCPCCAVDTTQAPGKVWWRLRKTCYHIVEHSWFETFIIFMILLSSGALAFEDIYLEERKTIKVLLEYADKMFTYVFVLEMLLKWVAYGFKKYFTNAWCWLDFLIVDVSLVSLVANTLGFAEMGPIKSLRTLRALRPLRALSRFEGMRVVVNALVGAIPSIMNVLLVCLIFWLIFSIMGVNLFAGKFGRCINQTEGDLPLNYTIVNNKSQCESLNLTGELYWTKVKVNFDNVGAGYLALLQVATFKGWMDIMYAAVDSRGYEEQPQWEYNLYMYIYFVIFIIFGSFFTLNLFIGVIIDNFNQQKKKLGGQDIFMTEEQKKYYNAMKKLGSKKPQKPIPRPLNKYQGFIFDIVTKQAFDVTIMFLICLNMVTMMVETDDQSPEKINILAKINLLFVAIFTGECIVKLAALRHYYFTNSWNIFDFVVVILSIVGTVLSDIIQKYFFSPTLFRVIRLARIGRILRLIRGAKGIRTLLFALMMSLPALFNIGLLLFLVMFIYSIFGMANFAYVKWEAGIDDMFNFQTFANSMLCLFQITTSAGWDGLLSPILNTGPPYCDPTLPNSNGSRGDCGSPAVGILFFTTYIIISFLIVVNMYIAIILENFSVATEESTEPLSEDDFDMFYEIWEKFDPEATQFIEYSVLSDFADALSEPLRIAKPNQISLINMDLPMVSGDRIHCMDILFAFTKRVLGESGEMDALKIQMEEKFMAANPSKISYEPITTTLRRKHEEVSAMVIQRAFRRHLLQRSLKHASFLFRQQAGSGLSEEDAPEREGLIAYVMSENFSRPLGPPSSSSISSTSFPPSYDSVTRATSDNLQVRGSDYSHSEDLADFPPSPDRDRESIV
T1 sequence (P08684 whole entry): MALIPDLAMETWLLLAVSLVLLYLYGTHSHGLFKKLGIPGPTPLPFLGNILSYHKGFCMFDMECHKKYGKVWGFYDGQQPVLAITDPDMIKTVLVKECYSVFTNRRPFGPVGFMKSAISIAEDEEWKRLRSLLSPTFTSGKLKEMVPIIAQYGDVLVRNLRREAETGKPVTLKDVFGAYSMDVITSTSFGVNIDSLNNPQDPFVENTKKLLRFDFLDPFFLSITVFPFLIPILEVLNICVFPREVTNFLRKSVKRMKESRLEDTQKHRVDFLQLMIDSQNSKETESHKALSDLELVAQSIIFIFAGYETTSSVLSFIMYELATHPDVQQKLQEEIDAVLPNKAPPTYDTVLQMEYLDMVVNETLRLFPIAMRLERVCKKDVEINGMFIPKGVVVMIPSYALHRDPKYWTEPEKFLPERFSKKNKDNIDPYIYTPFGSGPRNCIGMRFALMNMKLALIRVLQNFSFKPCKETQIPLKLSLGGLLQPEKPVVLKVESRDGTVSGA
Sequence of Sodium channel protein type 9 subunit alpha (Q15858 whole entry): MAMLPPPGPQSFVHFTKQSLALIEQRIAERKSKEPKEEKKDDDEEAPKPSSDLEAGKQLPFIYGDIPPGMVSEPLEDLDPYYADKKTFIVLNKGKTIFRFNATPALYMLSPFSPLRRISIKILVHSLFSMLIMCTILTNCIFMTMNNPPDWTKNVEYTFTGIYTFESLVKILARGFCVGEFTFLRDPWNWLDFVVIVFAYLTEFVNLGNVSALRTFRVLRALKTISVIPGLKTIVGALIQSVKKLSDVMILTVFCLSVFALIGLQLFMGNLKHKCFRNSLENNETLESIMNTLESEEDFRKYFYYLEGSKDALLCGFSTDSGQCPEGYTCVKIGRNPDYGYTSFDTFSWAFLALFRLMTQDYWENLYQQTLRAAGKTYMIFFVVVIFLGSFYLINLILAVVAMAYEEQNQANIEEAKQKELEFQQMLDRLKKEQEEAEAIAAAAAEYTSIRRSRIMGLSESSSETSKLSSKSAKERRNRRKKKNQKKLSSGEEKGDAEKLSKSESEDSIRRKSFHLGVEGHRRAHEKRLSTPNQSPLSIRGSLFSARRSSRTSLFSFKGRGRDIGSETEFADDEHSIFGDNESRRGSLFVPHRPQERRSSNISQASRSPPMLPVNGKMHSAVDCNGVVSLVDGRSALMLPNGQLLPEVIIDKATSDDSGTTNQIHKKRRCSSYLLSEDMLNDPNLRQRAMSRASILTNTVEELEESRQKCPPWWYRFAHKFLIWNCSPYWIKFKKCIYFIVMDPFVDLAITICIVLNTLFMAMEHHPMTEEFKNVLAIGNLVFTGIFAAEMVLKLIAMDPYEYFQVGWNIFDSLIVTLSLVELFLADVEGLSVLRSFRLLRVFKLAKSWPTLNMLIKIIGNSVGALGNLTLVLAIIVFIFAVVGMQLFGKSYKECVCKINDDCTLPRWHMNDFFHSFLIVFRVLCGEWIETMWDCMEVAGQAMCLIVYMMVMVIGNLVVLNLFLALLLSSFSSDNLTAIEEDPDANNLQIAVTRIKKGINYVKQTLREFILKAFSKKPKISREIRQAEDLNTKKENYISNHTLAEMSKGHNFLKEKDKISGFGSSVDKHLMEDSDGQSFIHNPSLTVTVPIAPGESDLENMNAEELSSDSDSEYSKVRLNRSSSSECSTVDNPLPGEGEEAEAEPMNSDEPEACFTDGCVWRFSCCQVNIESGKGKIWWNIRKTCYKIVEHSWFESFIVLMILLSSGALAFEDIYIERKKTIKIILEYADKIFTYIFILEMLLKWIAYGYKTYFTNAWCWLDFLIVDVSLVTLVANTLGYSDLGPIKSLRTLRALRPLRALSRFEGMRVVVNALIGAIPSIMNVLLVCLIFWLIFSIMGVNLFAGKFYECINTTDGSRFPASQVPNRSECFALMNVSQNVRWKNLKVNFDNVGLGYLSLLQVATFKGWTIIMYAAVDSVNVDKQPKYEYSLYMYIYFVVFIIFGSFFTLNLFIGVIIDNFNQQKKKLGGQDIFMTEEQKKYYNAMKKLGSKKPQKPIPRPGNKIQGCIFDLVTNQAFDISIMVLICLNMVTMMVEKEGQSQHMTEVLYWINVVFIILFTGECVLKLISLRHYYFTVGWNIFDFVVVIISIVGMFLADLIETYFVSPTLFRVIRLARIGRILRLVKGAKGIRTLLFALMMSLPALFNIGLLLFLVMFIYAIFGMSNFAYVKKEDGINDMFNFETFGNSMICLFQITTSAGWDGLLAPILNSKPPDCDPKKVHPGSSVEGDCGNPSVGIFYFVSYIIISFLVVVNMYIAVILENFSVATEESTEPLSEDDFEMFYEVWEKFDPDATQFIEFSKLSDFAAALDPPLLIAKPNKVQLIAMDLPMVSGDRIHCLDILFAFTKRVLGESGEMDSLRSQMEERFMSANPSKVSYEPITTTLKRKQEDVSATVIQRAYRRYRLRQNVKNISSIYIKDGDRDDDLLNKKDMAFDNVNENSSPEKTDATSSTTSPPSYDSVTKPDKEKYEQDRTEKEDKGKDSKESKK

Row | Structure (SMILES) | CL free (Rattus norvegicus) | pIC50 [1] | CL free (Canis familiaris) | clearance [2] | pIC50 (Cytochrome P450 3A4 [3]) | Activity (Cytochrome P450 3A4 [4]) | activity at 10 µM (PXR (NR1I2)) | pIC50 [5] | microsomal CLint at 1 µM [6] | microsomal CLint at 1 µM [7] | clearance [8] | solubility thermodynamic at 48 h [9] | microsomal CLint [10]
1 | COc1cc(C(F)(F)F)ccc1-c1ncnc2cc(S(=O)(=O)Nc3nccs3)ccc12 | 450 mL/min/kg | < 4.52 | 200 mL/min/kg | 0.217 mL/min/kg | < 4.30 | 128% | – | – | – | – | – | – | –
2 | COc1cc(-c2cccc(C(F)(F)F)c2)c(C#N)cc1-c1nccc2cc(S(=O)(=O)Nc3ccon3)ccc12 | – | – | – | – | – | – | 5% | 7.55 | – | – | – | – | –
3 | COc1cc(-c2cccc(F)c2)c(Cl)cc1-c1c(=O)n(C)cc2cc(S(=O)(=O)Nc3ccon3)ccc12 | – | < 5.00 | – | – | – | – | 69% | – | < 14 µL/min/mg | 21 µL/min/mg | – | – | –
4 | COc1cc(-c2cc(F)cc(F)c2)c(C#N)cc1-c1nccc2cc(S(=O)(=O)Nc3ccon3)ccc12 | – | – | – | – | – | – | 54% | 6.85 | – | – | – | – | –
5 | COc1cc(-c2cccc(C(F)(F)F)c2)ccc1-c1nccc2cc(S(=O)(=O)Nc3ccon3)ccc12 | – | – | – | – | – | – | 7% | 7.21 | – | – | – | – | –
6 | COc1cc(-c2cccc(F)c2)c(Cl)cc1-c1c(N)nnc2cc(S(=O)(=O)Nc3ccon3)ccc12 | – | 6.85 | – | – | – | – | 95% | – | < 14 µL/min/mg | < 14 µL/min/mg | – | – | –
7 | COc1cc(-c2cccc(C)c2)c(F)cc1-c1nccc2cc(S(=O)(=O)Nc3ccon3)ccc12 | – | < 5.00 | – | – | – | – | 54% | 7.33 | 36 µL/min/mg | 34 µL/min/mg | – | – | –
8 | COc1cc(C(F)(F)F)ccc1-c1nccc2cc(S(=O)(=O)Nc3ccncn3)ccc12 | 183 mL/min/kg | < 4.52 | 26.7 mL/min/kg | 0.917 mL/min/kg | 5.14 | 177% | – | 6.14 | – | – | 4.33 mL/min/kg | – | –
9 | COc1cc(-c2cccc(F)c2)c(Cl)cc1-c1nccc2cc(S(=O)(=O)Nc3ncccn3)ccc12 | – | < 5.00 | – | – | < 4.57 | – | 31% | 6.92 | < 14 µL/min/mg | 32 µL/min/mg | – | – | –
10 | COc1cc(-c2cccc(F)c2)c(Cl)cc1-c1nccc2cc(S(=O)(=O)Nc3ncns3)ccc12 | – | 5.82 | – | – | 6.10 | – | 5.9% | – | < 14 µL/min/mg | < 14 µL/min/mg | – | – | –
11 | COc1cc(-c2cc(F)cnc2OC)c(F)cc1-c1nccc2cc(S(=O)(=O)Nc3ccon3)ccc12 | – | < 5.00 | – | – | – | – | 151% | – | < 14 µL/min/mg | 21 µL/min/mg | – | – | –
12 | COc1cc(-c2cc(F)cc(F)c2)c(F)cc1-c1nccc2cc(S(=O)(=O)Nc3ccon3)ccc12 | – | < 5.00 | – | – | – | – | 47% | 7.40 | 30 µL/min/mg | < 14 µL/min/mg | – | – | –
13 | COc1cc(-c2ccc(Cl)c(C)c2)c(F)cc1-c1nccc2cc(S(=O)(=O)Nc3ccon3)ccc12 | – | < 5.00 | – | – | – | – | 1% | – | 35 µL/min/mg | 21 µL/min/mg | – | – | –
14 | COc1cc(-c2cccc(F)c2)c(Cl)cc1-c1nccc2cc(S(=O)(=O)Nc3ccncn3)ccc12 | – | < 5.00 | – | – | < 4.57 | – | 24% | 7.19 | < 14 µL/min/mg | < 14 µL/min/mg | – | – | –
15 | COc1cc(-c2cccc(F)c2)c(Cl)cc1-c1ncnc2cc(S(=O)(=O)Nc3ccon3)ccc12 | – | – | 417 mL/min/kg | 2 mL/min/kg | – | – | 59% | – | 21 µL/min/mg | 58 µL/min/mg | – | – | –
16 | COc1cc(-c2ccc(C(F)(F)F)cc2)c(F)cc1-c1nccc2cc(S(=O)(=O)Nc3ccon3)ccc12 | – | < 5.00 | – | – | – | – | 0% | – | < 14 µL/min/mg | < 14 µL/min/mg | – | – | –
17 | COc1cc(-c2cc(F)cc(F)c2)ccc1-c1nccc2cc(S(=O)(=O)Nc3ccon3)ccc12 | – | – | – | – | – | – | 38% | – | – | – | – | – | –
18 | COc1cc(-c2cccc(F)c2)c(Cl)cc1-c1nccc2cc(S(=O)(=O)Nc3ncon3)ccc12 | 15700 mL/min/kg | – | 2570 mL/min/kg | 2.83 mL/min/kg | < 4.57 | – | 10% | 7.33 | < 14 µL/min/mg | 20 µL/min/mg | 26.7 mL/min/kg | – | –
19 | COc1cc(-c2cccc(F)c2)c(Cl)cc1-c1[nH]c(=O)cc2cc(S(=O)(=O)Nc3ccon3)ccc12 | 25000 mL/min/kg | 6.09 | 8500 mL/min/kg | 13.7 mL/min/kg | – | – | 27% | – | < 14 µL/min/mg | 18 µL/min/mg | 35 mL/min/kg | – | –
20 | COc1cc(-c2cccc(F)c2)ccc1-c1nccc2cc(S(=O)(=O)Nc3ccncn3)ccc12 | 6500 mL/min/kg | < 4.52 | 152 mL/min/kg | 0.817 mL/min/kg | 5.89 | 12% | – | 6.82 | < 14 µL/min/mg | < 14 µL/min/mg | 28.3 mL/min/kg | 344 µM (≈ 167 µg/mL) | < 14 µL/min/mg
21 | COc1cc(-c2cccc(F)c2)c(Cl)cc1-c1ncc(O)c2cc(S(=O)(=O)Nc3ccon3)ccc12 | – | – | 2330 mL/min/kg | 2.17 mL/min/kg | – | – | 28% | – | 15 µL/min/mg | 28 µL/min/mg | – | – | –
22 | COc1cc(-c2cccc(F)c2)c(Cl)cc1-c1nn(C)c(=O)c2cc(S(=O)(=O)Nc3ccon3)ccc12 | 10300 mL/min/kg | – | 517 mL/min/kg | 1.83 mL/min/kg | – | – | 54% | 6.92 | 16 µL/min/mg | 25 µL/min/mg | 35 mL/min/kg | – | –
23 | COc1cc(-c2cccc(F)c2)c(Cl)cc1-c1nccc2cc(S(=O)(=O)Nc3ncco3)ccc12 | – | < 5.00 | – | – | < 4.57 | – | 38% | – | 46 µL/min/mg | 98 µL/min/mg | – | – | –
24 | COc1cc(-c2cccc(F)c2)c(Cl)cc1-c1nccc2cc(S(=O)(=O)Nc3cccnn3)ccc12 | – | – | – | – | < 4.57 | – | 52% | – | < 14 µL/min/mg | 29 µL/min/mg | – | – | –
25 | COc1cc(-c2cccc(Cl)c2)c(F)cc1-c1nccc2cc(S(=O)(=O)Nc3ccon3)ccc12 | – | – | – | – | – | – | 34% | – | 36 µL/min/mg | 34 µL/min/mg | – | – | –
26 | COc1cc(-c2cccc(F)c2)c(Cl)cc1-c1nccc2cc(S(=O)(=O)Nc3ccon3)ccc12 | 700 mL/min/kg | < 5.00 | 26.7 to 31.7 mL/min/kg | 0.05 mL/min/kg | < 4.57 | 58% | 68% | 7.29 to 7.31 | < 14 µL/min/mg | 18 µL/min/mg | 0.783 mL/min/kg | – | –
